Test results from ChEMBL document CHEMBL4177626, “Synthesis and anti-HCV activity of a series of β-d-2'-deoxy-2'-dibromo nucleosides and their corresponding phosphoramidate prodrugs” (Bioorg Med Chem Lett, 2017).
Calls of active or inactive are those of the source. The rule behind the calls is not given here.

How the values were obtained:
[1] = tested on: Respiratory syncytial virus; test: Antiviral activity against Respiratory syncytial virus up to 10 uM; assay type: functional, organism-based
[2] = tested on: PBMC; test: (§1) Cytotoxicity against human PBMC assessed as reduction in cell viability after 6 days by trypan blue exclusion assay; assay type: cell-based; conditions: pbmc, 144 h
[3] = tested on: Chikungunya virus; test: Antiviral activity against Chikungunya virus up to 10 uM; assay type: functional, organism-based
[4] = tested on: CCRF-CEM; test: (§2) Cytotoxicity against human CEM cells assessed as reduction in cell viability after 6 days by trypan blue exclusion assay; assay type: cell-based; conditions: ccrf-cem, 144 h
[5] = tested on: Dengue virus; test: Antiviral activity against Dengue virus up to 10 uM; assay type: functional, organism-based
[6] = tested on: Hepatitis C virus; test: Antiviral activity against HCV genotype 1b infected in human HuH7 cells assessed as inhibition of viral RNA replication after 5 days by RT-PCR method; assay type: functional, organism-based, Hepacivirus hominis; conditions: Huh-7, 120 h
How it was run: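 Subgenomic HCV genotype 1b replicon in Huh-7 cells. Inhibition of replicon RNA replication was measured by extracting and amplifying HCV RNA. Cellular ribosomal RNA was extracted and amplified at the same time, as a parallel cytotoxicity read-out.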

[7] = tested on: Huh-7; test: Cytotoxicity against human HuH7 cells assessed as reduction in cell viability by MTT assay; assay type: cell-based
[8] = tested on: Human immunodeficiency virus; test: Antiviral activity against Human immunodeficiency virus up to 10 uM; assay type: functional, organism-based
[9] = tested on: Norovirus; test: Antiviral activity against Norovirus up to 10 uM; assay type: functional, organism-based
[10] = tested on: West Nile virus; test: Antiviral activity against West Nile virus up to 10 uM; assay type: functional, organism-based
[11] = tested on: Vero; test: (§3) Cytotoxicity against African green monkey Vero cells assessed as reduction in cell viability after 6 days by trypan blue exclusion assay; assay type: cell-based; conditions: chlorocebus sabaeus, vero, 144 h
[12] = tested on: unidentified influenza virus; test: Antiviral activity against Influenza virus up to 10 uM; assay type: functional, organism-based
[13] = tested on: Ebolavirus; test: Antiviral activity against Ebolavirus up to 10 uM; assay type: functional
[14] = as §1; assay type: cell-based; conditions: PBMC
[15] = as §2; assay type: cell-based, CCRF-CEM; conditions: CEM cells
[16] = as §3; assay type: cell-based; conditions: chlorocebus sabaeus, Vero cells

Row | Compound | Activity [1] | CC50 [2] | Activity [3] | CC50 [4] | Activity [5] | EC50 [6] | CC50 [7] | Activity [8] | Activity [9] | Activity [10] | CC50 [11] | Activity [12] | Activity [13] | EC90 [6] | CC50 at 144 h [14] | CC50 at 144 h [15] | CC50 at 144 h [16]
1 | CC(C)OC(=O)[C@H](C)N[P@](=O)(OC[C@H]1O[C@@H](n2cnc3c(=O)[nH]c(N)nc32)C(Br)(Br)[C@@H]1O)Oc1ccccc1 | inactive | > 100 µM | inactive | 34 µM | inactive | > 10 µM | > 10 µM | inactive | inactive | inactive | > 100 µM | inactive | inactive | – | – | – | –
2 | CC(C)OC(=O)[C@H](C)N[P@](=O)(OC[C@H]1O[C@@H](n2ccc(N)nc2=O)C(Br)(Br)[C@@H]1O)Oc1ccccc1 | inactive | > 100 µM | inactive | 73 µM | inactive | > 10 µM | > 10 µM | inactive | inactive | inactive | > 100 µM | inactive | inactive | > 10 µM | – | – | –
3 | CC(C)OC(=O)[C@H](C)N[P@](=O)(OC[C@H]1O[C@@H](n2ccc(=O)[nH]c2=O)C(Br)(Br)[C@@H]1O)Oc1ccccc1 | inactive | > 100 µM | inactive | 95 µM | inactive | 1.5 µM | > 10 µM | inactive | inactive | inactive | > 100 µM | inactive | inactive | 2.7 µM | – | – | –
4 | CC(C)OC(=O)[C@H](C)N[P@](=O)(OC[C@H]1O[C@@H](n2cnc3c(N)ncnc32)C(Br)(Br)[C@@H]1O)Oc1ccccc1 | inactive | 57 µM | inactive | 33 µM | inactive | > 10 µM | > 10 µM | inactive | inactive | inactive | 60 µM | inactive | inactive | – | – | – | –
5 | Nc1nc2c(ncn2[C@@H]2O[C@H](CO)C(O)C2(Br)Br)c(=O)[nH]1 (single isomer, unassigned) | inactive | > 100 µM | inactive | > 100 µM | inactive | > 10 µM | > 10 µM | inactive | inactive | inactive | > 100 µM | inactive | inactive | > 10 µM | – | – | –
6 | Nc1ccn([C@@H]2O[C@H](CO)C(O)C2(Br)Br)c(=O)n1 (single isomer, unassigned) | inactive | > 100 µM | inactive | 82 µM | inactive | > 10 µM | > 10 µM | inactive | inactive | inactive | > 100 µM | inactive | inactive | – | – | – | –
7 | Nc1ncnc2c1ncn2[C@@H]1O[C@H](CO)C(O)C1(Br)Br (single isomer, unassigned) | inactive | > 100 µM | inactive | > 100 µM | inactive | > 10 µM | > 10 µM | inactive | inactive | inactive | > 100 µM | inactive | inactive | > 10 µM | – | – | –
8 | O=c1ccn([C@@H]2O[C@H](CO)C(O)C2(Br)Br)c(=O)[nH]1 (single isomer, unassigned) | inactive | > 100 µM | inactive | > 100 µM | inactive | > 33 µM | > 33 µM | inactive | inactive | inactive | > 100 µM | inactive | inactive | > 33 µM | – | – | –
9 | CC(C)OC(=O)[C@H](C)N[P@](=O)(OC[C@H]1O[C@@H](n2ccc(=O)[nH]c2=O)[C@](C)(F)[C@@H]1O)Oc1ccccc1 [SOFOSBUVIR] | – | – | – | – | – | 0.2 µM | > 10 µM | – | – | – | – | – | – | 0.5 µM | > 100 µM | > 100 µM | > 100 µM
